{"data": "Results pooled from the literature", "target": "MAP/microtubule affinity-regulating kinase 3 (MARK3, Homo sapiens, UniProt P27448)", "note": "Each line is one published result; the experiments were not run side by side."}
{"Structure (SMILES)": "CN(C)c1nccc(-c2cnn3ncccc23)n1", "observed": "binding", "tested at": "1 µM", "remaining binding": "100%"}
{"Structure (SMILES)": "C[C@@H]1CN(c2ccc3ncc(-c4ccc5[nH]nc(C6CC6)c5c4)n3n2)C[C@H](C)O1", "observed": "binding", "technique": "competition with immobilised ligand", "tested at": "50 nM", "remaining binding": "100%"}
{"Structure (SMILES)": "Cc1cnc(Nc2ccc(C(=O)N3CCC(N4CCCC4)CC3)cc2)nc1-c1cc2ccccc2s1", "observed": "binding", "technique": "competition with immobilised ligand", "tested at": "1 µM", "remaining binding": "100%"}
{"Structure (SMILES)": "N[C@H]1CCN(c2nccc(-c3cnn4ncccc34)n2)C1", "observed": "binding", "tested at": "1 µM", "remaining binding": "57%"}
{"Structure (SMILES)": "CCN1CCN(Cc2ccc(C(=O)Nc3ccc(C)c(Oc4ccc5c(c4)CC(=O)N5)c3)cc2C(F)(F)F)CC1", "observed": "binding", "technique": "competition with immobilised ligand", "tested at": "1 µM", "remaining binding": "100%"}
{"Structure (SMILES)": "CC(=O)Nc1c(C(C)=O)c(=O)n(C)c2nc(-c3ccc(Cl)cc3Cl)c(-c3ccc(Cl)cc3)cc12", "observed": "cell-free assay", "technique": "competition with immobilised ligand", "tested at": "1 µM", "remaining binding": "100%"}
{"Structure (SMILES)": "O=C(NCC1CCOCC1)c1n[nH]cc1NC(=O)c1c(F)cccc1F", "observed": "binding", "technique": "competition with immobilised ligand", "tested at": "1 µM", "remaining binding": "100%"}
{"Structure (SMILES)": "O=C(c1ccc(Nc2nccc(-c3cc4ccccc4s3)n2)cc1)N1CCC(N2CCCC2)CC1", "observed": "binding", "technique": "competition with immobilised ligand", "tested at": "1 µM", "remaining binding": "100%"}
{"Structure (SMILES)": "Cc1c(C(=O)O)cc(-c2ccc(C3CCNCC3)cc2)c2ccc(-c3ccc(C(F)(F)F)cc3)cc12", "observed": "binding", "technique": "competition with immobilised ligand", "tested at": "1 µM", "remaining binding": "100%"}
{"Structure (SMILES)": "F[C@@H]1CCN(c2nccc(-c3cnn4ncccc34)n2)C1", "observed": "binding", "tested at": "1 µM", "remaining binding": "100%"}
{"Structure (SMILES)": "CC(C)(C)c1ccc(-c2nc(CBr)nn2-c2cccc(O)c2)cc1", "observed": "cell-free assay", "technique": "competition with immobilised ligand", "tested at": "10 µM", "remaining binding": "85%"}
{"Structure (SMILES)": "O=C(Nc1cccnn1)N1CCC(=Cc2cccc(Oc3ccc(C(F)(F)F)cn3)c2)CC1", "observed": "cell-free assay", "technique": "competition with immobilised ligand", "tested at": "1 µM", "remaining binding": "89%"}
{"Structure (SMILES)": "C[C@@H]1CCN(c2nccc(-c3cnn4ncccc34)n2)C1", "observed": "binding", "tested at": "1 µM", "remaining binding": "100%"}
{"Structure (SMILES)": "C=CC(=O)N1CCC(C(=O)NCC(=O)N2CCN(c3nc(-c4cnc(N)nc4C(F)F)nc(N4CCOCC4)n3)CC2)CC1", "observed": "binding", "technique": "competition with immobilised ligand", "tested at": "1 µM", "remaining binding": "65%"}
{"Structure (SMILES)": "CC1CCCN1c1nccc(-c2cnn3ncccc23)n1 (stereo not drawn)", "observed": "binding", "tested at": "1 µM", "remaining binding": "100%"}
{"Structure (SMILES)": "CNC(=O)[C@@H]1CC[C@@H](n2c(-c3ccc4cnccc4c3)nc3ccc(C(=O)NCc4cccc(C(N)=O)c4)cc32)C1", "observed": "binding", "technique": "competition with immobilised ligand", "tested at": "1 µM", "remaining binding": "59%"}
{"Structure (SMILES)": "Cc1noc([C@H]2C[C@@H](c3ccc(C(F)(F)F)cc3)CN(C(=O)N3CCS(=O)(=O)C3)C2)n1", "observed": "cell-free assay", "technique": "competition with immobilised ligand", "tested at": "1 µM", "remaining binding": "100%"}
{"Structure (SMILES)": "c1cnn2ncc(-c3ccnc(N4CCC45COC5)n3)c2c1", "observed": "binding", "tested at": "1 µM", "remaining binding": "100%"}
{"Structure (SMILES)": "CN(C)C(=O)Cn1cc(-c2nc([C@@](C)(c3ccc(-c4cnc(N)nc4)cc3)C3CC3)no2)cn1", "observed": "cell-free assay", "technique": "competition with immobilised ligand", "tested at": "1 µM", "remaining binding": "99%"}
{"Structure (SMILES)": "c1cncc(-c2cccc(Nc3nccc(NC4CCCCC4)n3)c2)c1", "observed": "binding", "technique": "competition with immobilised ligand", "tested at": "10 µM", "remaining binding": "99%"}
{"Structure (SMILES)": "CCc1ccccc1C(=O)Nc1n[nH]c2c(C)c(F)c(C3C(C#N)=C(C)N(C)C(C)=C3C#N)cc12", "observed": "cell-free assay", "technique": "competition with immobilised ligand", "tested at": "1 µM", "remaining binding": "30%"}
{"Structure (SMILES)": "O=C(c1ccc(Nc2ncc(Cl)c(-c3cc4ccccc4s3)n2)cc1)N1CCC(N2CCCC2)CC1", "observed": "binding", "technique": "competition with immobilised ligand", "tested at": "1 µM", "remaining binding": "100%"}
{"Structure (SMILES)": "O=C(NCc1ncc(C(F)(F)F)cc1Cl)c1ccc2c(c1)C1(CCS(=O)(=O)CC1)[C@H](C1CC1)N2S(=O)(=O)c1ccc(F)cc1", "observed": "cell-free assay", "technique": "competition with immobilised ligand", "tested at": "1 µM", "remaining binding": "89%"}
{"Structure (SMILES)": "Nc1ncc2c(n1)-c1c([nH]c3ccc(C#CC4CC4)cc13)CCCC2", "observed": "binding", "technique": "competition with immobilised ligand", "tested at": "1 µM", "remaining binding": "97%"}
